# Data from ChEMBL document CHEMBL4024770, “Augmentation of Anticancer Drug Efficacy in Murine Hepatocellular Carcinoma Cells by a Peripherally Acting Competitive N-Methyl-d-aspartate (NMDA) Receptor Antagonist” (J Med Chem, 2017).
# Experiments:
# [1] = target: Glutamate NMDA receptor; Grin1/Grin2a (Rattus norvegicus, UniProt P35439+Q00959); assay: Antagonist activity at recombinant rat GluN1a/GluN2A expressed in Xenopus laevis oocytes assessed as inhibition of glycine/glutamate-mediated current responses by two-electrode voltage clamp method; assay type: cell-based
# Sequence of Glutamate NMDA receptor; Grin1/Grin2a (Q00959 whole entry, other chains not shown): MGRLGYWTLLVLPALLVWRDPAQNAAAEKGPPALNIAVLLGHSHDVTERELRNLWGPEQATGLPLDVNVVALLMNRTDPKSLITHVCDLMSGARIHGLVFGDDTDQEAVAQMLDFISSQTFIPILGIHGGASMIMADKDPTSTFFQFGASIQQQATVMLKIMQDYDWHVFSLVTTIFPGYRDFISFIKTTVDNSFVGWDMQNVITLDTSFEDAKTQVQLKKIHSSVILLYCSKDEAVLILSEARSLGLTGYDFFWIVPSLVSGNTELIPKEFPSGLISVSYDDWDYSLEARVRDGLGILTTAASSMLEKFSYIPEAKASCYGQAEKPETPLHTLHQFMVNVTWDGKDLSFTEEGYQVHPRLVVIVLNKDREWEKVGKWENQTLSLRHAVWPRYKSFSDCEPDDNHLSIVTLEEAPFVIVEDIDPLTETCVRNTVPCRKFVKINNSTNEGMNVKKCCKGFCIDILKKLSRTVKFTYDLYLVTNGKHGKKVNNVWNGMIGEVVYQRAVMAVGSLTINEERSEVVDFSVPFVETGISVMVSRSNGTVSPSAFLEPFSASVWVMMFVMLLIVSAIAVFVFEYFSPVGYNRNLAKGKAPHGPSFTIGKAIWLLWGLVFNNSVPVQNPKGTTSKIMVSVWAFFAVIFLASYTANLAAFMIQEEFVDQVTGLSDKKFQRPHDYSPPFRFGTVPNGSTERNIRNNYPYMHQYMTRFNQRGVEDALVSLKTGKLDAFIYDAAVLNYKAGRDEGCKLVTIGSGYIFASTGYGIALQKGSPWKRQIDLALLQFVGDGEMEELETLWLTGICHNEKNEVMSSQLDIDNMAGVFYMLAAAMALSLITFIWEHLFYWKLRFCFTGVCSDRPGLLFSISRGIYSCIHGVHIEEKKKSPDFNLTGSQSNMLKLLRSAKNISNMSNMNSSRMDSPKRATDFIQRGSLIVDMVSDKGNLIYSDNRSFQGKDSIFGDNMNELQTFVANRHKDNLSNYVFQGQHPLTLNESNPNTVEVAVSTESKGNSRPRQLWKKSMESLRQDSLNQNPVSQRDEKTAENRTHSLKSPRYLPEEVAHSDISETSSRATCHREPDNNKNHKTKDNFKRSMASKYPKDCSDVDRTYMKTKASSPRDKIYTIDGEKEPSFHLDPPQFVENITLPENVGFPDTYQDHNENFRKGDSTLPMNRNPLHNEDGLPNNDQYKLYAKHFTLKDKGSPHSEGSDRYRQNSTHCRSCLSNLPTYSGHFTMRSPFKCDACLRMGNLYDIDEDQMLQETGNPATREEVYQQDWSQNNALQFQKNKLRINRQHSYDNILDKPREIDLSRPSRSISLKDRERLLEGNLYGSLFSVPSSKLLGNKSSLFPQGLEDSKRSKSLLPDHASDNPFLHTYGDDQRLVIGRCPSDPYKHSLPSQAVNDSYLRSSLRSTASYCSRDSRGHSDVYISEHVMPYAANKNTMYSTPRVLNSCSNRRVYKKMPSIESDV
# How it was run: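 Xenopus oocytes were injected with rat GluN1 and GluN2A–D cRNA (1:2) and recorded 2–6 days later by TEVC at room temperature, −40 mV, in Ba2+-containing recording solution, pH 7.4. Currents were evoked by 100 μM glycine plus glutamate at 2–3× EC50: 10 μM for GluN2A, 3 μM for GluN2B and GluN2C, 1 μM for GluN2D. IC50 from Hill fits per oocyte; Ki estimated.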
# [2] = test system: Plasma; assay: Cmax in mouse plasma at 10 mg/kg, ip administered as bolus dose by LC-MS/MS analysis; assay type: ADME, organism-based; parameters: dose 10 mg/kg, route intraperitoneal; settings: in vivo
# How it was run: (§1)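 Adult male mice (25 ± 5 g) given a single 10 mg/kg i.p. bolus, prepared as a 5.0 mM solution in 0.9% NaCl. Animals were decapitated at five time points between 10 and 240 min. Plasma was precipitated with acetonitrile containing internal standard. Brain and liver were homogenized in water (1:3) and precipitated the same way. Analysis by LC-MS/MS, with AUC0–240, Cmax, tmax, t½β and liver/plasma ratio derived from the concentration-time data.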
# [3] = test system: Liver; assay: Elimination half life in mouse liver at 10 mg/kg, ip administered as bolus dose by LC-MS/MS analysis; assay type: ADME, organism-based; settings: in vivo; how it was run: as §1
# [4] = species on record: Mus musculus; assay: Antagonist activity at NMDA receptor in Nras driven p53 deficient mouse HCC cell membranes assessed as potentiation of 10 uM sorafenib-mediated antiproliferative activity by measuring cell viability at 100 uM after 72 hrs by resazurin assay (reference value: […] +/- […]%)
smiles,measurement,setting,value
Cl.O=C(O)c1cc([C@H]2CCN[C@@H]2C(=O)O)ccc1Cl,IC50,[1],15 µM
same,Ki,[1],4.7 µM
same,Cmax,[2],43.4 nmol/g
same,beta t1/2,[3],36 min
same,Activity,[4],24%
